Screens as filed in PubChem.
Most compounds without a hit are left out; they make up all but 0.89% or so of the library.
V-ATPase pH: alters yeast V-ATPase proton transport. S. cerevisiae, pHLuorin cytosolic pH fluorescence. response, % at 10 µM. 350,000 compounds, 0.37% hits. AID 504577; in the data active = response mostly above about 7.3%, no sharp cut-off; inactive = mostly below about 5.4%; note: actives read high
T cell modulator: modulates CD8 T cell binding to vesicles. 2C CD8+ T cell-vesicle binding, flow cytometry; active compounds read low. 330,000 compounds, 0.068% hits. AID 2052. response (vesicle binding), % at 7 µM;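 active = response, share of CD8 T cells binding vesicles, and their 90th percentile fluorescence all below set limits, cut at about 80% in these data, passing the limit was not always enough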;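 note: values below 100% mean blocked vesicle binding to the CD8+ T cells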
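Assay system – 2C mouse CD8+ T cells · Also added – QL9-loaded Drosophila micro-vesicles · Timing – Cell–vesicle co-incubation 1.5 h at 37 °C, staining 20 min on ice · Signal – flow cytometry of vesicle-bound cells · Measure – percent CD8+ FL2 mean versus row control · Controls – Peptide-free naked vesicles (low) and QL9 vesicles with 0.7% DMSO vehicle (high)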
XiGFP reactiv: activators of X-chromosome reactivation in mouse fibroblasts. 360,000 compounds, 0.055% hits. AID 743238. XiGFP mouse fibroblasts, % GFP-positive cells imaging, 3 d; cells co-treated with 5-aza-dC sensitizer; scaled so ellipticine positive control = 100%. activation, % at 7.58 µM;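 active = mean normalized replicate activation at least 10% and every replicate at or above 10%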
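System: 68-5-11 XiGFP fibroblast line; Timing: 3 days compound exposure; Compound dosing: one concentration, pinned; Benchmarks: positive control ellipticine, 6 µM final; Buffer or medium: DMEM containing 5-aza-dC.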
Arrestin-AP2 inh: blocks beta-arrestin peptide binding to AP2 adaptin | AID 504490 | inhibition, % at 10 µM | FITC-arrestin peptide / GST-AP2 beads, flow cytometry; AP2 beta2 appendage carries R879A mutation | 340,000 compounds, 0.31% hits;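 active = inhibition above a set limit, near 3 SD of compounds lacking own fluorescence, cut at about 54% in these data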
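Material – GST-tagged AP2 beta2-adaptin appendage (R879A) on 4 µm glutathione beads · Probe or stimulus – fluorescein-tagged arrestin peptide at 50 nM final · Timing – 12 min plus 1 h, RT · Detection – bead flow cytometry, FITC channel · Read-out basis – inhibition as reduced fluorescein signal on beads, percent · Medium – PBS plus Tween 20 (0.05%) and BSA (0.1%)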
beta cell repl: MIN6 beta-cell proliferation induction | proliferation, % at 10 µM | AID 2380 | MIN6 cells proliferation, ATPlite luminescence, 48 h; cells starved in 0.2% serum; 100% = growth in 10% serum | 330,000 compounds, 0.29% hits;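 active = compounds whose signal lies at least 3.5 SD above the mean of all wells on their plate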
NTR1 agonist: activates human neurotensin receptor 1 | P30989 | 330,000 compounds, 0.17% hits | AID 493036 | NTR1-U2OS beta-arrestin-GFP spot imaging, agonist mode | activation, % at 20 µM;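 active = activation at or above 40% of the spot to cytoplasm intensity ratio, with at least 20 cells analyzed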
NTR1 ag confirm: NTR1 (human) agonism, confirmed; shares compounds with NTR1 agonist; NTR1-U2OS beta-arrestin-GFP translocation imaging; activation, % at 20 µM; 480 compounds, 38% hits; AID 504550;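 active = mean activation at 20 µM of at least 40%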
Arr AP2 CP1: blocks beta-arrestin peptide binding to human AP2; shares compounds with Arrestin-AP2 inh; AID 504908; GST-AP2 beads, FITC arrestin peptide binding, flow cytometry; GST-fused beta2-adaptin appendage, R879A mutant; 1,300 compounds, 2% hits; inhibition, % at 10 µM;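 active = inhibition above a set limit, roughly 3 SD of non-fluorescent compound noise, cut at about 38% in these data; inactive = inhibition at or below that limit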;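 note: loss of bead fluorescence from 50 nM FITC arrestin peptide bound to appendage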
Target sequence (P63010 whole entry, looked up, the tested form may be a part, one chain of several): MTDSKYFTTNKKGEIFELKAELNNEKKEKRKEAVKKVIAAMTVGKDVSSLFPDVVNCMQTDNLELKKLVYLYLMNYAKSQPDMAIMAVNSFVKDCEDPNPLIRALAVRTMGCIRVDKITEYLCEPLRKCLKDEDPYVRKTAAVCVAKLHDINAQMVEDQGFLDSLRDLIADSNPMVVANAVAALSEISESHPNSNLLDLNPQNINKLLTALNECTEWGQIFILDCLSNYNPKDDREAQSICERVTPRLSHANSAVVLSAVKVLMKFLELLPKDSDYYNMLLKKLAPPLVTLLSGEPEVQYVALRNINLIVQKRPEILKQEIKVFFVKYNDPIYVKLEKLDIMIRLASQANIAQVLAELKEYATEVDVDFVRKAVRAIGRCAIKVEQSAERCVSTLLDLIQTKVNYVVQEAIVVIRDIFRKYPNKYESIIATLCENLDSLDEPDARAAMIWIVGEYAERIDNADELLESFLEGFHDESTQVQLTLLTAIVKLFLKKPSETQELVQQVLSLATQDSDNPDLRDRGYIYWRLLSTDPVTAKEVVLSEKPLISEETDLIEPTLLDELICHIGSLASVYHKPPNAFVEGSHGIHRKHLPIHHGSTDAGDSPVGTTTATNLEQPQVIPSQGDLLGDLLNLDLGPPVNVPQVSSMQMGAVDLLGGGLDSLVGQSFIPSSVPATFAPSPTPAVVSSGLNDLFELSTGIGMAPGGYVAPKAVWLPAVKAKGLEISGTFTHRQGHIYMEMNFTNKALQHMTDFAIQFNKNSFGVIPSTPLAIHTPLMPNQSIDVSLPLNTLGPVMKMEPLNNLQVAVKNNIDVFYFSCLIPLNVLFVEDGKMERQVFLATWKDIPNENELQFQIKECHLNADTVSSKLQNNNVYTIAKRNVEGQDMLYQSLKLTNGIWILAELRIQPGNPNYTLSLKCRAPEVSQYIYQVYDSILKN
GST-FITC bead: GST-GSH bead binding interference, counter-screen | shares compounds with Arrestin-AP2 inh | AID 588338 | GST-fluorescein binding to GSH beads, fluorescence | inhibition, % at 10 µM | 1,300 compounds, 2% hits;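 active = inhibition above 50%, about 3 SD of the inhibition seen with non-fluorescent compounds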;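 note: fluorescein maleimide labelled GST captured on 4 micron glutathione beads; higher means more loss of bead fluorescence from quenching or blocked binding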
Hits are given with their value; - = inactive; . = no result given.

SMILES	V-ATPase pH	T cell modulator	XiGFP reactiv	Arrestin-AP2 inh	beta cell repl	NTR1 agonist	Arr AP2 CP1	GST-FITC bead	others
O=C1C=C(N2CCCCCC2)C2(CCCCC2)O1	-	-	-	-	-	-	.	.
COc1ccccc1OCCNC(=O)CCNC(=O)c1ccccc1OC	-	-	-	-	-	-	.	.
CN(C(=O)c1cccc(NC(=O)Cc2ccc(NC(=O)C3CCN(C(=O)c4ccccc4)CC3)cc2)c1)C1CCC1	-	.	-	-	.	.	.	.
CCOC(=O)c1cc(-c2ccc(/C=C3/C(=O)N(c4ccc(C(=O)O)cc4)N=C3C)o2)ccc1Cl	-	-	-	-	-	56	.	.	NTR1 ag confirm=47
O=C(COc1ccc2ccccc2c1Br)N1CCCCC1	-	-	.	-	-	-	.	.
COc1cccc(/C=N/NC(=O)COc2cccc3cccnc23)c1O	-	-	-	60	-	-	-	-
COc1cc2c(cc1NC(=O)CN(C)Cc1ccc(OC)c(OC)c1)oc1ccccc12	-	-	-	-	-	-	-	-
C/C(=N\NC(=O)CNc1ccc(F)cc1)c1cc2ccccc2o1	-	-	-	63.7	-	-	-	-
CCOc1ccccc1N1CCN(C(=O)CC(C)(C)C)CC1	-	-	-	54.9	-	-	-	-
O=C(Nc1cccc(S(=O)(=O)N2CCOCC2)c1)c1cc(=O)[nH]c2ccccc12	-	-	-	-	-	-	-	-
CCN(CC(=O)Nc1c(F)cccc1F)C(=O)CCN1C(=O)c2cccc([N+](=O)[O-])c2C1=O	-	-	-	-	-	-	.	.
COc1cccc(/C=C/C(=O)c2cccc([N+](=O)[O-])c2)c1OC	-	-	-	-	-	59	.	.	NTR1 ag confirm=59
C[C@@H]1CN([C@H](C)CO)C(=O)c2cccc(NC(=O)C3CCOCC3)c2O[C@@H]1CN(C)S(C)(=O)=O	.	.	-	.	.	.	.	.
CC(C)NC(=O)N(C)C[C@@H]1Oc2ccc(N)cc2CC(=O)N(C)C[C@H]1C	.	.	-	.	.	.	.	.
Cc1cc(N2CCN(C)CC2)ccc1NC(=O)c1cccc(S(=O)(=O)N2CCc3ccccc3C2)c1	-	-	-	-	-	42	.	.	NTR1 ag confirm=-
Cc1cc(C)c2sc(N(CCCN(C)C)C(=O)c3ccc(S(=O)(=O)N(C)C4CCCCC4)cc3)nc2c1	-	-	-	56.8	-	-	-	-
C[C@@H]1CN([C@@H](C)CO)C(=O)c2cccc(NS(=O)(=O)c3cccs3)c2O[C@@H]1CN(C)Cc1ccncc1	.	.	-	.	.	.	.	.
CCSc1nc(C2CC2)cc(-c2cccs2)c1C#N	-	-	.	-	-	-	.	.
Cc1cc(C(=O)Nc2cccc(S(=O)(=O)N3CCOCC3)c2)c2ccccc2n1	-	-	-	-	-	-	-	-
CCCNC(=O)Nc1ccc2c(c1)C(=O)N(C)C[C@@H](OC)[C@H](C)CN(CC1CCCC1)[C@H](C)CO2	.	.	-	.	.	.	.	.
OC(CNCCc1ccc(C(F)(F)F)cc1)COc1ccc2ccccc2c1 (centres undefined)	-	-	-	-	-	51	.	.	NTR1 ag confirm=-
CCOC(=O)C1=C(COC(=O)COc2cc(C)ccc2C)NC(=O)NC1C (centres undefined)	-	-	-	-	-	-	-	-
CCOC(=O)C1=C(COC(=O)COc2ccc(C(C)=O)cc2)NC(=O)NC1C (centres undefined)	-	-	-	-	-	-	-	-
O=C(NCC[C@H]1CC[C@H](NC(=O)C2CCCCC2)[C@H](CO)O1)c1ccc(F)cc1	.	.	-	.	.	.	.	.
CCOC(=O)CN1C(=O)NC2NC(=O)NC21 (centres undefined)	-	-	.	79	-	-	-	-
SMILES	V-ATPase pH	T cell modulator	XiGFP reactiv	Arrestin-AP2 inh	beta cell repl	NTR1 agonist	Arr AP2 CP1	GST-FITC bead	others
O=C(CSc1nc2ccc([N+](=O)[O-])cc2[nH]1)c1ccc2ccccc2c1	-	-	.	106	-	44	-	-	NTR1 ag confirm=-
O=C(C[C@H]1C[C@H]2c3cc(NC(=O)NC4CCCC4)ccc3O[C@H]2[C@@H](CO)O1)NCc1cccc(F)c1	.	.	-	.	.	.	.	.
CCNC(=O)C(=O)NCc1ccncc1	-	-	-	62.0	-	-	-	-
CCC(=O)N1CCC2(CC1)CN(C(=O)Nc1ccccc1F)[C@H](CO)c1[nH]c3cc(OC)ccc3c12	.	.	-	.	.	.	.	.
CCn1c(=O)n(CC)c2cc(N3CCCC3)c(NC(=O)c3cc(Br)ccc3OC)cc21	.	-	-	.	-	-	-	-
Cc1ccccc1C(=O)NC(=S)Nc1ccc(S(=O)(=O)N2CCN(C)CC2)cc1	-	-	.	-	-	-	.	.
COc1ccc2c3c([nH]c2c1)[C@H](CO)N(Cc1cccc(Cl)c1)CC31CN(C(C)=O)C1	.	.	-	.	.	.	.	.
CCc1nc(SCC(=O)NC2CCCC2)c2oc3ccccc3c2n1	-	-	-	-	-	-	.	.
C[C@H]1CN([C@@H](C)CO)S(=O)(=O)c2ccc(C3=CCCC3)cc2O[C@H]1CN(C)C(=O)CC1CC1	.	.	-	.	.	.	.	.
COc1ccc2c3c([nH]c2c1)[C@@H](CO)N(C(=O)c1ccncc1)CC31CN(C(=O)NC(C)C)C1	.	.	-	.	.	.	.	.
Cn1nc(C(=O)Nc2ccccc2)c2c1-c1ccccc1S(=O)(=O)C2	14	-	-	58	-	-	-	-
O=C(N/N=C/c1cccc([N+](=O)[O-])c1)C1COc2ccccc2O1 (centres undefined)	-	-	-	58	-	-	-	-
COc1cc(C(CCN2CCCC2)c2c(OC)cc(OC)c3c(-c4ccccc4)cc(=O)oc23)cc(OC)c1OC (centres undefined)	-	-	-	.	-	41	.	.	NTR1 ag confirm=-
C/C(=N\NC(=O)c1ccc(NS(=O)(=O)c2cccs2)cc1)c1cccs1	-	-	-	-	-	-	.	.
CN1C(=O)NC(c2ccc(O)cc2)C2=C1CN(c1cccc3ccccc13)C2=O (centres undefined)	-	-	-	-	-	-	-	-
Cc1ccc(S(=O)(=O)N(C)CC(=O)O/N=C(\N)c2ccccn2)cc1	-	-	.	97	-	-	-	-
